In assay [1] the target is T1, Ephrin type-B receptor 4 (Homo sapiens, UniProt P54760).
T1 sequence (P54760 whole entry): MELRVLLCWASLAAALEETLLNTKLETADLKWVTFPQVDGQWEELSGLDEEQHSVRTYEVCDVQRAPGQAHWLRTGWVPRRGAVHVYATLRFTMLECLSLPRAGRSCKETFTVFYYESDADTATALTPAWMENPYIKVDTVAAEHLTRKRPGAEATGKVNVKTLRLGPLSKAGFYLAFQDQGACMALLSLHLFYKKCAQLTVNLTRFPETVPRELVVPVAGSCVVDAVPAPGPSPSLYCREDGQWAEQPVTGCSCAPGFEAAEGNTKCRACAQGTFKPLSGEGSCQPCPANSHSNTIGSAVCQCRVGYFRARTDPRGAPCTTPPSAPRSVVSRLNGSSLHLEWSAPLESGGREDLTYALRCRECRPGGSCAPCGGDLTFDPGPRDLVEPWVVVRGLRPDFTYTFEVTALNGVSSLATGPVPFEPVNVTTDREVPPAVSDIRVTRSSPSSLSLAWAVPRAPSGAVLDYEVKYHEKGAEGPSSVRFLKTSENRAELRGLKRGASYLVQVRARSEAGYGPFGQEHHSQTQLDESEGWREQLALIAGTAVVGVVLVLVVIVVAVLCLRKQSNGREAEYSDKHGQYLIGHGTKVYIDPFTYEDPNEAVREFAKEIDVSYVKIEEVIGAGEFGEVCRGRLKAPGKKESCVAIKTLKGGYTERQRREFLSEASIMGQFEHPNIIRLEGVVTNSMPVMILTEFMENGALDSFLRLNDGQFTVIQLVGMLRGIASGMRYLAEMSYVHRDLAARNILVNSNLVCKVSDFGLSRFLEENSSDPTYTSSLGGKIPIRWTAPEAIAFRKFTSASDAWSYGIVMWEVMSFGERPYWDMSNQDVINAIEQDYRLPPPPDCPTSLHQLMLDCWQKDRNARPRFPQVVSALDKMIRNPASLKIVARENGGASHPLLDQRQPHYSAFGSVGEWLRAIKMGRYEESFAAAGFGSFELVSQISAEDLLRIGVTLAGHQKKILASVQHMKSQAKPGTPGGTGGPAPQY
As to the kind of experiment: Inhibition of EphB4 assessed as blockade of synthetic substrate phosphorylation by FRET assay.

Assay [2] addresses T1, Ephrin type-B receptor 4. As to the kind of experiment: Inhibition of EphB4 by [gamma33-P]ATP based assay.
In assay [3] the target is Dual specificity mitogen-activated protein kinase kinase 1 (Homo sapiens) (UniProt Q02750). As to the kind of experiment: Inhibition of MKK1 assessed as remaining enzyme activity at 3 uM relative to DMSO. In a few lines:
(§1)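 Radiometric kinase assay run robotically at room temperature for 30 min. Contained 10 mM magnesium acetate and [γ-33P]ATP (800 cpm/pmol) at 5, 20 or 50 μM, chosen per kinase to be at or below its ATP Km. Reactions were started with MgATP, stopped with orthophosphoric acid and spotted onto P81 filters. Result is mean % activity of duplicates at one inhibitor concentration versus DMSO control.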

Assay [4] has as its target Mitogen-activated protein kinase 3 (Homo sapiens) (UniProt P27361). As to the kind of experiment: Inhibition of ERK1 assessed as remaining enzyme activity at 3 uM relative to DMSO. In a few lines:
(§2)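 Dundee kinase panel, radiometric: [γ-33P]ATP (800 cpm/pmol) at 5, 20 or 50 μM, at or below each kinase's ATP Km; 10 mM magnesium acetate; robotic, room temperature, 30 min. Reactions started with MgATP, stopped with orthophosphoric acid, spotted onto P81 filters. Inhibitor tested at a single concentration; mean % activity of duplicates relative to DMSO control.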

The target in assay [5] is Mitogen-activated protein kinase 11 (Homo sapiens) (UniProt Q15759). As to the kind of experiment: Inhibition of p38beta assessed as remaining enzyme activity at 3 uM relative to DMSO.
Mitogen-activated protein kinase 11 (Homo sapiens), sequence (Q15759 whole entry): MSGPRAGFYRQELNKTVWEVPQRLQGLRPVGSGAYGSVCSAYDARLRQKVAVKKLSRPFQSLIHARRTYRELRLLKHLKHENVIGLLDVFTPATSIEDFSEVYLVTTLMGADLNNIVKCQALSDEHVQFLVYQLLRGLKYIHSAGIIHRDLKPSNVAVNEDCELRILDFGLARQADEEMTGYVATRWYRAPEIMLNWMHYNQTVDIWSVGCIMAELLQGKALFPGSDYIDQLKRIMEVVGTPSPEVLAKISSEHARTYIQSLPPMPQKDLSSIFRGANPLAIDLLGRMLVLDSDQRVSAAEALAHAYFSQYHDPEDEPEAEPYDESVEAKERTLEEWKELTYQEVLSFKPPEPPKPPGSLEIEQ
Assay [6] deals with RAC-alpha serine/threonine-protein kinase (Homo sapiens) (UniProt P31749). As to the kind of experiment: Inhibition of PKBalpha assessed as remaining enzyme activity at 3 uM relative to DMSO. In a few lines:
as §1

For assay [7], the target named is Ribosomal protein S6 kinase beta-1 (Homo sapiens) (UniProt P23443). As to the kind of experiment: Inhibition of S6K1 assessed as remaining enzyme activity at 3 uM relative to DMSO.
For assay [8], the target named is Fibroblast growth factor receptor 1 (Homo sapiens) (UniProt P11362). As to the kind of experiment: Inhibition of FGF-R1 assessed as remaining enzyme activity at 3 uM relative to DMSO. The essentials: as §2
Fibroblast growth factor receptor 1 (Homo sapiens), sequence (P11362 22-822 limits assumed): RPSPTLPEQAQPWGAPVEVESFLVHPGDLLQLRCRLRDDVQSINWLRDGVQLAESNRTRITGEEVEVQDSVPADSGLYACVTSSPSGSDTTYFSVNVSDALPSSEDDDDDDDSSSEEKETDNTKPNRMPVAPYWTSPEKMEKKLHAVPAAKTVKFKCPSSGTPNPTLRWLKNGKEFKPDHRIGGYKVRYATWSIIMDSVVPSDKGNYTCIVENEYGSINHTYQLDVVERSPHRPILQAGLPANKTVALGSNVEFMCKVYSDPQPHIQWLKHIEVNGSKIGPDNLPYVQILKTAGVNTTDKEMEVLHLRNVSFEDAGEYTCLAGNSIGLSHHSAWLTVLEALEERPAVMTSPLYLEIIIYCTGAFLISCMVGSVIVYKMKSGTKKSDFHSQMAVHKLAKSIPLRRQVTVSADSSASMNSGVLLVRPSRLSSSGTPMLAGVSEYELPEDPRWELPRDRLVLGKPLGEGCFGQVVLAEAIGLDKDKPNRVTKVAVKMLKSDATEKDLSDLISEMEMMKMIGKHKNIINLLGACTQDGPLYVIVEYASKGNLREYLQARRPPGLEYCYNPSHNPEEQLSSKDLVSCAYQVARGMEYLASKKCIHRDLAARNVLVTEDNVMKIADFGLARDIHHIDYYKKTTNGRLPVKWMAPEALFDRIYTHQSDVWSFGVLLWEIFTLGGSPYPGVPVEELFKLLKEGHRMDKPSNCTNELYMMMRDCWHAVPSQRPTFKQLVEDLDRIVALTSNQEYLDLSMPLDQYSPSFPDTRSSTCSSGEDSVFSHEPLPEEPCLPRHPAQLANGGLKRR
The target of assay [9] is Misshapen-like kinase 1 (Homo sapiens) (UniProt Q8N4C8). The assay can be described thus: Inhibition of MINK1 assessed as remaining enzyme activity at 3 uM relative to DMSO. In a few lines:
as §1

Assay [10] addresses Calcium/calmodulin-dependent protein kinase type 1 (Homo sapiens) (UniProt Q14012). As to the kind of experiment: Inhibition of CAMK1 assessed as remaining enzyme activity at 3 uM relative to DMSO.
Assay [11] concerns the target Receptor-interacting serine/threonine-protein kinase 2 (Homo sapiens) (UniProt O43353). The assay can be described thus: Binding affinity to RIPK2 assessed as percentage of kinase remaining bound to the bead at 1 uM by T7 phage display based binding assay. The essentials:
(§3)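 Competition binding assay run by a contract lab. Each kinase was expressed as a fusion to T7 phage, full-length for small kinases and catalytic domain for large ones. Phage were mixed with an immobilized known kinase inhibitor on streptavidin magnetic beads and with test compound at a single 1 μM. Kinase/phage still bound to the beads was quantified by qPCR and expressed as % of DMSO control.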

Assay [12] concerns the target Ribosomal protein S6 kinase alpha-6 (Homo sapiens) (UniProt Q9UK32). As to the kind of experiment: Binding affinity to RSK4 kinase domain 2 C-terminal assessed as percentage of kinase remaining bound to the bead at 1 uM by T7 phage display based binding assay. In a few lines: as §3
The target of assay [13] is Serine/threonine-protein kinase SIK1 (Homo sapiens) (UniProt P57059). The assay can be described thus: Binding affinity to SIK assessed as percentage of kinase remaining bound to the bead at 1 uM by T7 phage display based binding assay. The essentials:
as §3

Assay [14] concerns the target Tyrosine-protein kinase Srms (Homo sapiens) (UniProt Q9H3Y6). The assay can be described thus: Binding affinity to SRMS assessed as percentage of kinase remaining bound to the bead at 1 uM by T7 phage display based binding assay. In a few lines: as §3
The target of assay [15] is Serine/threonine-protein kinase STK11 (Homo sapiens) (UniProt Q15831). The assay can be described thus: Inhibition of LKB1 assessed as remaining enzyme activity at 1 uM relative to DMSO. The essentials:
as §2

Assay [16] addresses Tyrosine-protein kinase Blk (Homo sapiens) (UniProt P51451). As to the kind of experiment: Binding affinity to BLK assessed as percentage of kinase remaining bound to the bead at 1 uM by T7 phage display based binding assay. The essentials: as §3
Assay [17] deals with Mast/stem cell growth factor receptor Kit (Homo sapiens) (UniProt P10721). The assay can be described thus: Binding affinity to KIT assessed as percentage of kinase remaining bound to the bead at 1 uM by T7 phage display based binding assay. In a few lines: as §3
Assay [18] concerns the target Tyrosine-protein kinase Yes (Homo sapiens) (UniProt P07947). As to the kind of experiment: Inhibition of YES1 assessed as remaining enzyme activity at 1 uM relative to DMSO.
Assay [19] addresses Ribosomal protein S6 kinase alpha-3 (Homo sapiens) (UniProt P51812). As to the kind of experiment: Inhibition of RSK2 assessed as remaining enzyme activity at 1 uM relative to DMSO.
The target in assay [20] is RAC-beta serine/threonine-protein kinase (Homo sapiens) (UniProt P31751). As to the kind of experiment: Inhibition of PKBbeta assessed as remaining enzyme activity at 1 uM relative to DMSO. In a few lines: as §1

Molecules are shown by their SMILES.

The term IC50 denotes the concentration needed to halve the response being measured.

Tyrosine-protein kinase Srms (Homo sapiens), sequence (Q9H3Y6 whole entry): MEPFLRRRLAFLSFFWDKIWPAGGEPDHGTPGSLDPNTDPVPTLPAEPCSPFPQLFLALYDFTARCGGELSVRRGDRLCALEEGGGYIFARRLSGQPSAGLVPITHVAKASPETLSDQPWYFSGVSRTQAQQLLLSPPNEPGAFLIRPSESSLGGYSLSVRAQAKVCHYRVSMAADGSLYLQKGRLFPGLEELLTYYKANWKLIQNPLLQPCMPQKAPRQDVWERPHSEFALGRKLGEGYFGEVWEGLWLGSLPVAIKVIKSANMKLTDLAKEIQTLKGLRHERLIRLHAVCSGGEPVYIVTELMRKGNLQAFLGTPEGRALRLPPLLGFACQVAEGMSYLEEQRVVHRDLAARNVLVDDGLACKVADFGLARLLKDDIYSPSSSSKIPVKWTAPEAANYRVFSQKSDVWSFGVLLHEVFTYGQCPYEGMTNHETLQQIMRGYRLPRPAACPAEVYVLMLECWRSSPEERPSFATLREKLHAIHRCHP
Misshapen-like kinase 1 (Homo sapiens), sequence (Q8N4C8 whole entry, looked up): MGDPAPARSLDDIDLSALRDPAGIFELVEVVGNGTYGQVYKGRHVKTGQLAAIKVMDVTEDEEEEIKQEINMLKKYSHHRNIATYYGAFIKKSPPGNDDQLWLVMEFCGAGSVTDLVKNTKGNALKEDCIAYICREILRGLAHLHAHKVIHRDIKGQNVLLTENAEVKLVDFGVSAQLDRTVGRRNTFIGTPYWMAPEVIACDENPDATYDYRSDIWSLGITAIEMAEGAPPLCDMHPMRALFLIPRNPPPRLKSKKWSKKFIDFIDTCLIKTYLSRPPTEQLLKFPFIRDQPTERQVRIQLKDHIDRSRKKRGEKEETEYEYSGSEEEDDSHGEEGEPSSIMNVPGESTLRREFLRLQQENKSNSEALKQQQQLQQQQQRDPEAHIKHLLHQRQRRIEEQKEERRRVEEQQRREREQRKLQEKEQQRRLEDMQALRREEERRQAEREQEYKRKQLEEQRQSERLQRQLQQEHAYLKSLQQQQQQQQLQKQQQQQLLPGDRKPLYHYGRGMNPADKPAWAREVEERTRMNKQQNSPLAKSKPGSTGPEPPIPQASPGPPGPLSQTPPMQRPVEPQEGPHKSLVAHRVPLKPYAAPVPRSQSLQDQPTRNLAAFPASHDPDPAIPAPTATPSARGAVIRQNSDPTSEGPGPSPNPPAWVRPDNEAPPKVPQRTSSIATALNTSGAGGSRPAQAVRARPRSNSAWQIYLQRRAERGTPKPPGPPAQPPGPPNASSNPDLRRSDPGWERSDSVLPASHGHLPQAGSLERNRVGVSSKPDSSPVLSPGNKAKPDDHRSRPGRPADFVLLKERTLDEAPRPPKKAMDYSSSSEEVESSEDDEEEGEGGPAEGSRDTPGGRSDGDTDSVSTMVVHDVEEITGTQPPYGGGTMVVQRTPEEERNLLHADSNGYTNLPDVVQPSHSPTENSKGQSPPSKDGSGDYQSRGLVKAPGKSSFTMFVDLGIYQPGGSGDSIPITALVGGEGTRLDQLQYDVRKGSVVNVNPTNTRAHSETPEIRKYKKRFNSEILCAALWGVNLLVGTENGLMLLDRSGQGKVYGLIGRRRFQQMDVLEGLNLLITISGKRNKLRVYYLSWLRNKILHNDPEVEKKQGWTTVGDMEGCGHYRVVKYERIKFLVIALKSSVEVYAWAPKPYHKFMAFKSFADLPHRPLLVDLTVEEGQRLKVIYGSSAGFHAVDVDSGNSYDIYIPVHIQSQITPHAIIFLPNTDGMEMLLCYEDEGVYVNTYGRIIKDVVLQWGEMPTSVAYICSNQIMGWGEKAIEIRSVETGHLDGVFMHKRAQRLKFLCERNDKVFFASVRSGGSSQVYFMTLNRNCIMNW
Ribosomal protein S6 kinase alpha-3 (Homo sapiens), sequence (P51812 whole entry): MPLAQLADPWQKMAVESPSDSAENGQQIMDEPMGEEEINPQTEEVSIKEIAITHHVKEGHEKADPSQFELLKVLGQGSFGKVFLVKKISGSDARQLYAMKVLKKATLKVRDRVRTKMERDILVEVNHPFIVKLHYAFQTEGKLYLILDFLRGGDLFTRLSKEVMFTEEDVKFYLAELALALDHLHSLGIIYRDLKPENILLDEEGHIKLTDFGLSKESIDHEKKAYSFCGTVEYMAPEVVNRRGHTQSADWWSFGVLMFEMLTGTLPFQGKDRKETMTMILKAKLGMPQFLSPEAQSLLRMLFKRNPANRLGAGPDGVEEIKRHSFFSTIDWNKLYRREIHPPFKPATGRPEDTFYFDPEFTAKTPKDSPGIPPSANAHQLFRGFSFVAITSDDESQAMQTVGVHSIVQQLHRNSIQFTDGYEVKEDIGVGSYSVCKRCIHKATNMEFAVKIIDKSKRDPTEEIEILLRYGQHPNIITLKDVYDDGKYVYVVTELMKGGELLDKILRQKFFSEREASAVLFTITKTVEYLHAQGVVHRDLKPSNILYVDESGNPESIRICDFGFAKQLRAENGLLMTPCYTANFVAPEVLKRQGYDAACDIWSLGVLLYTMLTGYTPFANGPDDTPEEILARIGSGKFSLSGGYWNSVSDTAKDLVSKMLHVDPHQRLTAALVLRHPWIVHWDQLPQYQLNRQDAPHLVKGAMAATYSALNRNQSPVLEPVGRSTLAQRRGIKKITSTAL
Serine/threonine-protein kinase SIK1 (Homo sapiens), sequence (P57059 whole entry): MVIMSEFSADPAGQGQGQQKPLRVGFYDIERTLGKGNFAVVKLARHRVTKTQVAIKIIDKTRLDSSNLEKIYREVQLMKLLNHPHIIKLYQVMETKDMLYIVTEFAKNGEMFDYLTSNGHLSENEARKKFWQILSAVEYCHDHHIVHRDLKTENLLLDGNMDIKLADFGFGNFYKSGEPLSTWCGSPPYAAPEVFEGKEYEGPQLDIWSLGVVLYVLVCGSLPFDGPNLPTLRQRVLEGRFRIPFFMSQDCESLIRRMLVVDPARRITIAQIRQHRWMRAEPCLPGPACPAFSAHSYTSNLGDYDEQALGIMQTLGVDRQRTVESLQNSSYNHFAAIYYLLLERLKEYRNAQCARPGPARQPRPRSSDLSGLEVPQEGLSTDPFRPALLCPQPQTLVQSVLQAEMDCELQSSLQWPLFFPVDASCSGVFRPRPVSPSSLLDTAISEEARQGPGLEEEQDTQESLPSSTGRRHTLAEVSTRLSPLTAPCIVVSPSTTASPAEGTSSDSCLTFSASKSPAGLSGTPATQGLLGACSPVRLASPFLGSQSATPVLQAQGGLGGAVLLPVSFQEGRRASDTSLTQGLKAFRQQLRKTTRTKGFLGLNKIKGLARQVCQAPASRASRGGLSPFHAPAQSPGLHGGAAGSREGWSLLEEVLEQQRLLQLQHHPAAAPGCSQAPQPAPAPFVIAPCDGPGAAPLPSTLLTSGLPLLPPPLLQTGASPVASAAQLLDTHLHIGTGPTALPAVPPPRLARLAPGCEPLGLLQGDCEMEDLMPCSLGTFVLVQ
Dual specificity mitogen-activated protein kinase kinase 1 (Homo sapiens), sequence (Q02750 whole entry): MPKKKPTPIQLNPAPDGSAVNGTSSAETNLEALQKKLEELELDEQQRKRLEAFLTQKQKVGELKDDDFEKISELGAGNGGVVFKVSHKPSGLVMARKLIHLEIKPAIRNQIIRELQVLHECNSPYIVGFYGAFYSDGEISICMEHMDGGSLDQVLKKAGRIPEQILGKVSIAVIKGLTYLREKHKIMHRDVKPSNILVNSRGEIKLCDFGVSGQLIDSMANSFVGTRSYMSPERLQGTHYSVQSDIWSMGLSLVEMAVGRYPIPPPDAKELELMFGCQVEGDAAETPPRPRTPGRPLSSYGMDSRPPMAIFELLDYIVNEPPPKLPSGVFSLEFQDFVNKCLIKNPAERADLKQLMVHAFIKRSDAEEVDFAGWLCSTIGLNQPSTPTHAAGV

For `COc1ccccc1-n1c(-c2ccccc2C)cn2c3c(=O)[nH]c(=O)n(C)c3nc12`, the IC50 on Ephrin type-B receptor 4 [1] was found to be 180 nM; on Ephrin type-B receptor 4 [2], 47 nM. Moreover, the Activity worked out at 70% in assay [3]; 97% in assay [4]; 93% in assay [5]; 97% in [6]; 98% in [7]; 90% in assay [8]. Moreover, the Activity was determined as 101% in assay [9] and 93% in assay [10].
Take `COc1ccccc1-n1c(-c2cc(O)ccc2C)cn2c3c(=O)[nH]c(=O)n(C)c3nc12`: the Activity in assay [11] amounted to 2.9%; in assay [12] it was 5.8%; in assay [13], 41%; in assay [14], 18%; in assay [15], 75%; in [16], 0.6%. Further, the Activity in [17] was determined as 88%; in assay [18], 3%; in assay [19], 104%; in [20], 104%. Further, the IC50 at Ephrin type-B receptor 4 [1] came out at 5 nM; against Ephrin type-B receptor 4 [2] it was 1.6 nM.

The values are drawn from ChEMBL document CHEMBL1154183, “Structure-based optimization of potent and selective inhibitors of the tyrosine kinase erythropoietin producing human hepatocellular carcinoma receptor B4 (EphB4)” (J Med Chem, 2009).
